SENP1 FRET inh: human SENP1 catalytic domain inhibitors, primary screen, biochemical, FRET, uHTS; Sentrin-specific protease 1 (Homo sapiens), Q9P0U3; recombinant SENP1 catalytic domain, CyPet-SUMO1-YPet FRET cleavage; inhibition, % at 10 µM; hit rate 0.21% among 360,000;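 active means inhibition at least 30% at 10 µM, raw YFP signal under a set limit, fluorescence ratio 0.5 to 1.5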;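 further: 0% = enzyme with DMSO and 100% = no enzyme wells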
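Material: hSENP1 catalytic domain, recombinant; medium: Tris pH 8 with BME, BSA, NP40 and catalase; compound: single concentration of 10 µM compound, 0.5% DMSO final; technique: FRET read of cyan and yellow fluorescence; timing: 50 min enzyme reaction, room temperature, light-protected; reagent: SFCypet-SUMO1-SFYpet substrate at 25 nM; control set: no-enzyme low, enzyme-DMSO high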
SENP8 block-1: human SENP8 protease inhibitors, primary screen, biochemical, fluorescence, Nedd8 protein substrate, uHTS; recombinant SENP8; hit rate 0.64% among 360,000; inhibition, % at 20 µM; AID 602440, 2012; in the data active means inhibition mostly above about 40%, no sharp cut-off; inactive means mostly below about 27%
SENP6 block: SENP6 protease inhibitors, primary screen, biochemical, luminescence, uHTS | Sentrin-specific protease 6 (Homo sapiens), Q9GZR1 | Recombinant SENP6 catalytic domain, aminoluciferin luminescence | inhibition, % at 10 µM | hit rate 1.8% among 330,000;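 active means inhibition above about 50% at the single tested dose, limit read from the data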;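 further: plate controls were DMSO wells with enzyme for no effect and DMSO wells lacking enzyme for full effect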
Target sequence (Q9GZR1 628-1112 limits assumed): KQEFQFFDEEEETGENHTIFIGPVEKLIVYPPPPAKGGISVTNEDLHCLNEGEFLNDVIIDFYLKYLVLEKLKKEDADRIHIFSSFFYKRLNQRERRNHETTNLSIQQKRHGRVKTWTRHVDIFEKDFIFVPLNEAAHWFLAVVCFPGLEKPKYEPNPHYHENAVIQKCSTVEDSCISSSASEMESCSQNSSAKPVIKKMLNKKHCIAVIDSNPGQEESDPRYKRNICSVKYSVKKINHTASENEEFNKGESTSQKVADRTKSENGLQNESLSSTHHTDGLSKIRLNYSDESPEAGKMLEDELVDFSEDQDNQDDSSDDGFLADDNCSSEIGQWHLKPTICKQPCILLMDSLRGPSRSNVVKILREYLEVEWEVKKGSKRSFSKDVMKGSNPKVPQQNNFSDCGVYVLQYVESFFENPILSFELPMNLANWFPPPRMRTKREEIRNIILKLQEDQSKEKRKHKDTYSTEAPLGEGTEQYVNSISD
SENP8 block-2: SENP8 protease inhibitors, primary screen, biochemical, luminescence; Sentrin-specific protease 8 (Homo sapiens), Q96LD8; inhibition, % at 10 µM; AID 2540, 2010; hit rate 1.2% among 330,000; purified SENP8, Z-RLRGG-aminoluciferin cleavage; in the data active means inhibition above about 50%
SENP7 inh: SENP7 protease inhibitors, primary screen, biochemical, luminescence, uHTS; inhibition, % at 5 µM; hit rate 1.5% among 330,000; recombinant SENP7, Z-RLRGG-aminoluciferin luminescence, 40 min;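 active means inhibition above about 50% at the single test dose, limit read from the data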;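 further: plate controls were DMSO with enzyme for no effect and no enzyme buffer wells for full effect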
Platelet DG rel: inhibitors of platelet dense granule secretion, primary screen, cell-based, MLPCN, human platelets. human platelet-rich plasma, SFLLRN dense granule ATP release, luminescence. inhibition, %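 (compounds screened at 7.5 µM in platelet-rich plasma)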. hit rate 0.22% among 300,000;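 active means mean replicate score, as percent of positive control, at or above 50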
SENP8 conf: SENP8 protease inhibitors, retest, confirmation, biochemical, luminescence, single concentration; Recombinant SENP8, Z-RLRGG-aminoluciferin luminescence, 60 min; shares compounds with SENP7 inh; hit rate 40% among 6,200; inhibition, % at 12.5 µM;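 active means mean inhibition across replicates above about 50%, limit read from the data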
SENP6 confirm: SENP6 protease inhibitors, confirmation, biochemical, luminescence, single concentration | shares compounds with SENP7 inh | recombinant SENP6, Z-RLRGG-aminoluciferin luminescence | inhibition, % at 12.5 µM | hit rate 58% among 6,200 | AID 488915, 2010
SENP7 confirm: SENP7 protease inhibitors, retest, confirmation, biochemical, luminescence, single concentration | shares compounds with SENP7 inh | recombinant SENP7, Z-RLRGG-aminoluciferin luminescence, 40 min | inhibition, % at 12.5 µM | hit rate 69% among 6,200 | AID 488917, 2010
Casp3 select: caspase-3 protease inhibitors, confirmation, selectivity assay for SENP inhibitor project, biochemical, single concentration; shares compounds with SENP7 inh; purified caspase-3, Z-DEVD-aminoluciferin luminescence, 60 min; inhibition, % at 12.5 µM; hit rate 60% among 6,200;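 active means mean inhibition above about 50%, limit read from the data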;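 further: plate controls were enzyme with DMSO for no effect and wells without caspase-3 for full effect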
Luc interf: luminescence interference (SENP counter-screen); shares compounds with SENP7 inh; Pre-incubated SENP8/Z-RLRGG-aminoluciferin, luciferase luminescence interference; inhibition, % at 12.5 µM; hit rate 39% among 6,200; AID 488919;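 active means mean inhibition above about 50% when retested at one dose, limit read from the data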;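 further: plate controls were DMSO wells with completed reaction for no effect and substrate without enzyme for full effect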
The depositor's hits bear a star; u = inconclusive; x = not tested or not shown. Only some compounds are listed: those with a hit (about 2.6% of all), similar ones and a draw of the others.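 How the source made its calls, unless noted: active means mean inhibition above about 50% in the one-dose retest (limit read from the data); inactive means the rest.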

SMILES | SENP1 FRET inh | SENP8 block-1 | SENP6 block | SENP8 block-2 | SENP7 inh | Platelet DG rel | SENP8 conf | SENP6 confirm | SENP7 confirm | Casp3 select | Luc interf
CCc1ccc(/C=N/Nc2ncnc3nc[nH]c23)cc1 | -1 | 8 | 17 | 21 | 38 | 11 | x | x | x | x | x
Cc1c(N/N=C(\C#N)C(=O)c2ccc(Cl)cc2)c(=O)n(-c2ccccc2)n1C | 2 | 26 | x | x | x | -16 | x | x | x | x | x
CN(C)C(=S)Nc1nc2ccccc2s1 | 2 | 10 | x | x | x | 6 | x | x | x | x | x
Cc1nnsc1NC(=O)OCc1ccccc1Cl | 1 | 15 | 55* | 12 | -5 | -32 | 35 | 36 | 63* | 37 | 44
Nc1c(-c2cccs2)cnc2c(-c3ccc(F)cc3)cnn12 | -2 | -284 | 50* | 28 | 69* | -4 | 8 | 34 | 48 | 42 | 9
Cc1ccsc1/C=N/NC(=O)c1ccc2c(c1)OCCO2 | 0 | 7 | 79* | 65* | 83* | 6 | 84* | 79* | 95* | 90* | 81*
O=C(Nc1ccccc1)OCCCCCOC(=O)Nc1ccccc1 | 0 | 6 | 8 | 8 | 1 | -3 | x | x | x | x | x
COc1ccc(CCNC(=O)CSc2nnc3ccc(-c4ccccn4)nn23)cc1 | 1 | -35 | -6 | 5 | -1 | 7 | x | x | x | x | x
Cc1cccn2cc(-c3ccc(F)cc3)nc12 | 1 | -113 | 93* | 78* | 91* | -1 | 12 | 87* | 99* | 90* | 82*
COc1ccc2c(c1)CC/C(=C/c1ccco1)C2=O | -17 | -72 | 91* | 83* | -5 | 14 | 96* | 97* | 102* | 92* | 94*
COc1cc(CN(CC2CCCO2)C(=O)c2cccs2)cc(OC)c1OC (stereo not drawn) | 2 | 14 | 12 | -3 | 78* | -1 | -5 | -6 | -8 | 2 | 6
O=C(Nc1ccc(OC(F)F)c(Cl)c1)c1ccccn1 | 1 | 12 | 85* | 79* | 85* | 8 | 74* | 75* | 95* | 68* | 27
Cc1onc(-c2c(Cl)cccc2Cl)c1C(=O)Nc1ccc(Cl)cn1 | 0 | 13 | -24 | -10 | 10 | 8 | x | x | x | x | x
O=C(NCc1ccccc1)c1ccc(OC2CSC2)cc1 | 1 | 20 | -4 | -11 | -10 | -3 | x | x | x | x | x
O=C(Oc1ccccc1)c1ccc(NC(=O)c2ccco2)cc1 | 0 | 5 | 7 | 66* | 91* | 16 | 33 | 66* | 85* | 78* | 36
C=CCn1c(SCn2nnc3ccccc3c2=O)nc2scc(-c3cccs3)c2c1=O | 3 | 10 | -4 | -1 | 74* | 6 | 7 | 6 | 2 | 1 | 3
O=C(Nc1ccc(CSc2ccccc2)cc1)c1ccccc1 | 0 | 5 | 19 | 12 | 59* | 7 | 11 | 12 | 2 | 2 | 0
O=[N+]([O-])C(=C1NCCN1)C(Cl)=C(Cl)Cl | -1 | 10 | 20 | 1 | 2 | 0 | x | x | x | x | x
Clc1ccccc1CONc1ncnc2nonc12 | 2 | 21 | 62* | 34 | 36 | 3 | 39 | 33 | 71* | 53* | 61*
COc1cc(/C=C2/C(=N)N3C(SC)=NSC3=NC2=O)ccc1OC(=O)c1ccco1 | -80 | 8 | 53* | 64* | 8 | 0 | 75* | 73* | 92* | 68* | 13
c1ccc(Cn2nc(-c3ccccc3)nc2-c2ccccc2)cc1 | 0 | 11 | 62* | 47 | 41 | 4 | 45 | 38 | 74* | 29 | 17
CCOC(=O)c1cnc(SCCc2ccccc2)nc1N | 0 | -2 | 58* | 13 | 28 | 0 | 0 | 25 | 11 | 22 | 32
Cc1cccc(C(=O)O/N=C2\CCSc3ccc(C)cc32)c1 | -3 | -37 | 13 | 0 | 1 | 1 | x | x | x | x | x
O=C(CN1CCN(C(=O)c2ccco2)CC1)Nc1ccc(Br)cc1 | 1 | 13 | -5 | 0 | 7 | -3 | x | x | x | x | x
COc1ccc(C(=O)NCC(C)NC(=O)c2ccc(OC)c(Br)c2)cc1Br (stereo not drawn) | 0 | 1 | -26 | -1 | 6 | -1 | x | x | x | x | x
O=C(O)C1CC(c2ccccc2)=NO1 (stereo not drawn) | 3 | 5 | 0 | 1 | 95* | -5 | 6 | 7 | 8 | 2 | 2
N#Cc1ccc(NC(=O)c2cc(-c3cccs3)on2)cc1 | 1 | -33 | 58* | 2 | 8 | 0 | -24 | -18 | -12 | -11 | -8
COc1ccc2nc(NC(=O)Nc3cccc4ccccc34)sc2c1 | -3 | -151 | 0 | -10 | -5 | -9 | x | x | x | x | x
Cc1nc2cc(NC(=O)Nc3ccccc3Cl)ccc2n1C | 1 | 6 | 88* | 93* | 97* | u | 86* | 92* | 99* | 94* | 91*
CCc1cc(C(=O)Nc2ccccc2)cs1 | 2 | 5 | 67* | 52* | 75* | 3 | 64* | 66* | 92* | 81* | 77*

Screening data as filed in PubChem.
